What was measured:
Homo sapiens = species on record: Homo sapiens; assay: Selectivity ratio of IC50 for mTOR (unknown origin) to IC50 for PI3Kalpha (unknown origin)
[1] = target: Phosphatidylinositol 4,5-bisphosphate 3-kinase catalytic subunit alpha isoform (Homo sapiens, UniProt P42336); assay: Inhibition of PI3Kalpha (unknown origin) using PIP2/PS as substrate after 1 hr by luciferase-based luminescence assay
[2] = target: Serine/threonine-protein kinase mTOR (Homo sapiens, UniProt P42345); assay: Inhibition of mTOR (unknown origin) using GFP-4E-BP1 as substrate after 1 hr by TR-FRET assay
U-87 MG = assay: Cytotoxicity against human U87MG cells harboring PTEN deletion mutant assessed as growth inhibition after 4 days by CellTiter-Glo luminescent cell viability assay; assay type: functional, cell-based, U-87MG ATCC; conditions: 96 h
In short: (§1)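 Proliferation panel of human cancer lines carrying either a PIK3CA mutation or a PTEN deletion, with A549 as the one line carrying neither. Growth inhibition is reported as IC50.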

[3] = Apparent permeability across basolateral to apical side in human Caco2 cells at 10 uM after 1.5 hrs by LC/MS/MS analysis; assay type: ADME, cell-based; conditions: Caco-2
NCI-H1975 = assay: Cytotoxicity against human NCI-H1975 cells harboring PIK3CA mutant assessed as growth inhibition after 4 days by CellTiter-Glo luminescent cell viability assay; assay type: functional, cell-based; conditions: NCI-H1975, 96 h; in short: as §1
[4] = target: Phosphatidylinositol 4,5-bisphosphate 3-kinase catalytic subunit beta isoform (Homo sapiens, UniProt P42338); assay: Inhibition of PI3Kbeta (unknown origin) using PIP2/PS as substrate after 1 hr by luciferase-based luminescence assay
[5] = target: T1, Phosphatidylinositol 4,5-bisphosphate 3-kinase catalytic subunit delta isoform (Homo sapiens, UniProt O00329); assay: Inhibition of PI3Kdelta (unknown origin) using PIP2/PS as substrate after 1 hr by luciferase-based luminescence assay
T1 sequence (O00329 whole entry): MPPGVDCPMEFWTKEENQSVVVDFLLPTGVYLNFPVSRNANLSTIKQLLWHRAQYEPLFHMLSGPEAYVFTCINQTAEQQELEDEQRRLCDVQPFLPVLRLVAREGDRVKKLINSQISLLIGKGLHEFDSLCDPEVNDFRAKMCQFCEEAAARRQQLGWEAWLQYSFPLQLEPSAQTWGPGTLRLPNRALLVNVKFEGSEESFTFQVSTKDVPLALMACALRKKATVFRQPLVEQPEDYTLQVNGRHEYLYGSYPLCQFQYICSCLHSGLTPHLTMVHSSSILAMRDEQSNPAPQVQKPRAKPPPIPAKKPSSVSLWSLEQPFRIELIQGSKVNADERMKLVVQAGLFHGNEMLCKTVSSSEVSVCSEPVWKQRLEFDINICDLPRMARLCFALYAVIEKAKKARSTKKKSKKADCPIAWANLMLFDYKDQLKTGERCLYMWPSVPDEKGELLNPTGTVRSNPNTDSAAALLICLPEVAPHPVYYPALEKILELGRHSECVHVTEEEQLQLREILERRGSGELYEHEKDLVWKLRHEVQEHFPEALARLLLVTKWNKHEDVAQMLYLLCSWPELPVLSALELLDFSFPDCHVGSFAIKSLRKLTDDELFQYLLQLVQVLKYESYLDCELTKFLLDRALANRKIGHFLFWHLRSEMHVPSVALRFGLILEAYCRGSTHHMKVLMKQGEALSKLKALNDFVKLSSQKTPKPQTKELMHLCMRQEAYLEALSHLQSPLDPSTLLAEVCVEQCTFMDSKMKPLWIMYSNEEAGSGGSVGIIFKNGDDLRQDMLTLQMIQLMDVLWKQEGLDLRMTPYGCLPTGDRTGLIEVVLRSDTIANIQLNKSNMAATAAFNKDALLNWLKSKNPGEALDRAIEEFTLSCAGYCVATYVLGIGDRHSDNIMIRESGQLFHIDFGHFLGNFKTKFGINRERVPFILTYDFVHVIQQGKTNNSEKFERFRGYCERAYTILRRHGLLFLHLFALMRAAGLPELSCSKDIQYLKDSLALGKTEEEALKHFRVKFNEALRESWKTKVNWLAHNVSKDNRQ

[6] = Apparent permeability across apical to basolateral side in human Caco2 cells at 10 uM after 1.5 hrs by LC/MS/MS analysis; assay type: ADME, cell-based; conditions: Caco-2
[7] = Cytotoxicity against human H460 cells harboring PIK3CA mutant assessed as growth inhibition after 4 days by CellTiter-Glo luminescent cell viability assay; assay type: functional, cell-based; conditions: NCI-H460, 96 h; in short: as §1
[8] = Efflux ratio of apparent permeability across basolateral to apical side over apical to basolateral side in human Caco2 cells; assay type: ADME, cell-based; conditions: Caco-2
T47D = assay: Cytotoxicity against human T47D cells harboring PIK3CA mutant assessed as growth inhibition after 4 days by CellTiter-Glo luminescent cell viability assay; assay type: functional, cell-based; conditions: 96 h; in short: as §1
[9] = Permeability of the compound after 5 hrs by PAMPA; assay type: physicochemical; conditions: read-out: permeability
[10] = target: Phosphatidylinositol 4,5-bisphosphate 3-kinase catalytic subunit gamma isoform (Homo sapiens, UniProt P48736); assay: Inhibition of PI3Kgamma (unknown origin) using PIP2/PS as substrate after 1 hr by luciferase-based luminescence assay
SK-OV-3 = assay: Cytotoxicity against human SKOV3 cells harboring PIK3CA mutant assessed as growth inhibition after 4 days by CellTiter-Glo luminescent cell viability assay; assay type: functional, cell-based; conditions: SK-OV-3, 96 h; in short: as §1
A549 = assay: Cytotoxicity against PTEN deletion mutant/PIK3CA mutant-deficient human A549 cells assessed as growth inhibition after 4 days by CellTiter-Glo luminescent cell viability assay; assay type: functional, cell-based; conditions: A549, 96 h; in short: as §1
[11] = Inhibition of PI3K in human T47D cells assessed as inhibition of AKT phosphorylation at Ser 473 after 4 hrs by Western blot analysis; assay type: cell-based

Sequence of Phosphatidylinositol 4,5-bisphosphate 3-kinase catalytic subunit alpha isoform (P42336 whole entry, canonical isoform): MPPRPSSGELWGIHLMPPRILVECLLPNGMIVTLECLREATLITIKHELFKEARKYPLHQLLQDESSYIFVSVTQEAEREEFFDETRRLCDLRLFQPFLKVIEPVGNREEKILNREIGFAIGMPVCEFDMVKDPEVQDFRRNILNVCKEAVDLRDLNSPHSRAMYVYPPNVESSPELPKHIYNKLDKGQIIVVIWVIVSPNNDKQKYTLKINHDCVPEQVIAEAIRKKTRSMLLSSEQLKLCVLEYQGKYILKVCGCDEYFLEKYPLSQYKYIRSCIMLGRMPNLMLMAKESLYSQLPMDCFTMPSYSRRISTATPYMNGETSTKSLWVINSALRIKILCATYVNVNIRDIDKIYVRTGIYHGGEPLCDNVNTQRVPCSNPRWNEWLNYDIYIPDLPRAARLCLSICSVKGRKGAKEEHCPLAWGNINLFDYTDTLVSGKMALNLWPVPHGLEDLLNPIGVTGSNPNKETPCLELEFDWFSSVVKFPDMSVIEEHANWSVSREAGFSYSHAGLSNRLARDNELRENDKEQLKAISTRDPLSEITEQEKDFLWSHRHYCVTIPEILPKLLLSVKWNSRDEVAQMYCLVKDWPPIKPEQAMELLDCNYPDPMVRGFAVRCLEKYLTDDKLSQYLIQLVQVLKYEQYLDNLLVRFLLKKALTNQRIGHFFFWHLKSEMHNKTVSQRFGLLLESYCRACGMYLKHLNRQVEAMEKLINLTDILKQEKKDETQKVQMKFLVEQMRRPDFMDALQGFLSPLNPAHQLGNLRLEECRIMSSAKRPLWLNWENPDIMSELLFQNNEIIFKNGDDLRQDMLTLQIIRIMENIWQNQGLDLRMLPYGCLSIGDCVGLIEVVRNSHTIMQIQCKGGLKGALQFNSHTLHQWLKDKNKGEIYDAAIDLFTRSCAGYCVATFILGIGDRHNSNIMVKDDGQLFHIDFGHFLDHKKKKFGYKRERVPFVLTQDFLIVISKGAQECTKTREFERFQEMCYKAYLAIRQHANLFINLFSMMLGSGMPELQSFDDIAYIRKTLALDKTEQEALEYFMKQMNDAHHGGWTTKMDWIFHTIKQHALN
Sequence of Phosphatidylinositol 4,5-bisphosphate 3-kinase catalytic subunit beta isoform (P42338 whole entry, canonical isoform): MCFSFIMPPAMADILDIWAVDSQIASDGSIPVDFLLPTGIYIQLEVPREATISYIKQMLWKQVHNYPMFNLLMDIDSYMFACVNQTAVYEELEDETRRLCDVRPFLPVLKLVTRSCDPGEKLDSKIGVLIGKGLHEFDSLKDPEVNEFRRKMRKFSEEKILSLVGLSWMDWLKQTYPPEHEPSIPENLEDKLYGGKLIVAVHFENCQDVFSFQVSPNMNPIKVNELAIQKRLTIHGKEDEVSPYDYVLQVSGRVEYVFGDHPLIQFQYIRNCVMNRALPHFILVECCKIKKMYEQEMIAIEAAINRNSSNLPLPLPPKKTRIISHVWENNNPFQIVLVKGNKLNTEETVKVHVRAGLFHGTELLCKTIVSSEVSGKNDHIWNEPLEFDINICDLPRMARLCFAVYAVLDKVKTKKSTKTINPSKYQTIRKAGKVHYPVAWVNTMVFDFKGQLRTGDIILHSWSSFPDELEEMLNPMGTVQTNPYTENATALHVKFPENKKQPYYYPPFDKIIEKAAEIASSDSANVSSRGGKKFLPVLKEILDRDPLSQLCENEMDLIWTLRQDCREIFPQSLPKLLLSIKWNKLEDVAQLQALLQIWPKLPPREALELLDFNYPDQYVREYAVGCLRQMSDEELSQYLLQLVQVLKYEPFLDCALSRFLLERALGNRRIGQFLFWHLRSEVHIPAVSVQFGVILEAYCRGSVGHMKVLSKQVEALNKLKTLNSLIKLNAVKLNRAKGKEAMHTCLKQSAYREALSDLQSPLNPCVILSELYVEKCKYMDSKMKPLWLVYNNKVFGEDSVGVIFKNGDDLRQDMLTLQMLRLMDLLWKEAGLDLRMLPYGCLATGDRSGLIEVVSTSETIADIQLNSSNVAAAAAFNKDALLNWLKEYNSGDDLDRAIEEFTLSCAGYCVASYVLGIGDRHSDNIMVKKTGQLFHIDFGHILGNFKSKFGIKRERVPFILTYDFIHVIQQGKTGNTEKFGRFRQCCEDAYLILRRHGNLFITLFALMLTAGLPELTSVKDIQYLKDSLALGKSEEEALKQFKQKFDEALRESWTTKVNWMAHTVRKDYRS
Sequence of Phosphatidylinositol 4,5-bisphosphate 3-kinase catalytic subunit gamma isoform (P48736 whole entry, canonical isoform): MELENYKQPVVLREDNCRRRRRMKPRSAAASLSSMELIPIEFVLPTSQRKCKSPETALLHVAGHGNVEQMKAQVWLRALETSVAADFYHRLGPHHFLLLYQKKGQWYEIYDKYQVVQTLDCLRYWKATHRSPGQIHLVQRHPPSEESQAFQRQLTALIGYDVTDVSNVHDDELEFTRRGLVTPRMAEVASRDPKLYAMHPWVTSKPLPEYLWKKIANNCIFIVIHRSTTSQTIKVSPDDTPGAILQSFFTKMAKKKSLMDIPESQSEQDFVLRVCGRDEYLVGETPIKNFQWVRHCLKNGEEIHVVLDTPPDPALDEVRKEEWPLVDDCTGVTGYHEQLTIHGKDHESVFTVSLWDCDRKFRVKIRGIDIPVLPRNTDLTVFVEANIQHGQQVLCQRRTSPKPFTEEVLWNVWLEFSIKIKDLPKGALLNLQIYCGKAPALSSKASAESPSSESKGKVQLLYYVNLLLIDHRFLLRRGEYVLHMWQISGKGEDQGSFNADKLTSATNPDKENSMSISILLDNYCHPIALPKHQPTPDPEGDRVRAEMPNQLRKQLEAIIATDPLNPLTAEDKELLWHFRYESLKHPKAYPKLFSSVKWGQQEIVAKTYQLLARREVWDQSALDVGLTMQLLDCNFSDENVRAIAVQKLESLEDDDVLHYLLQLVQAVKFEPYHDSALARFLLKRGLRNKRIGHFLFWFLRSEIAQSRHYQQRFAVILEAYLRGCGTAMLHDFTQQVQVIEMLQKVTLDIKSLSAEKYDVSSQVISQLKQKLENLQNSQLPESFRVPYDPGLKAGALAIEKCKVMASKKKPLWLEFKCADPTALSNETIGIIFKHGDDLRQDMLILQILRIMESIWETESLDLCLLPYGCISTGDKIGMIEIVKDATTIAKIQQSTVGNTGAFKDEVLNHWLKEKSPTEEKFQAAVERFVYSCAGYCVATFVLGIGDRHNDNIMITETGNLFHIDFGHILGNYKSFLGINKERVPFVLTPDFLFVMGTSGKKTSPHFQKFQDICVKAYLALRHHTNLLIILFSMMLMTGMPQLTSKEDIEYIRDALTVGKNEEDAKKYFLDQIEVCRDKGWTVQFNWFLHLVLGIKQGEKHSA

Structure (SMILES) | Ratio IC50 (Homo sapiens) | IC50 [1] [nM] | IC50 [2] [nM] | further results
COc1ncc(-c2ccc3nccc(-c4ccncc4)c3c2)cc1NS(=O)(=O)c1ccc(F)cc1F | 7.5 | 0.1 | 0.75 | 
Cc1ncc(-c2cc3c(-c4ccncc4)ncnc3s2)cc1NS(=O)(=O)c1ccc(F)cc1F | 203 | 1.7 | 345 | 
COc1ncc(-c2cnc3ncnc(-c4ccncc4)c3c2)cc1NS(=O)(=O)c1ccc(F)cc1F | 1.2 | 51.7 | 62.3 | 
COc1ncc(-c2cc3c(-c4ccncc4)ncnc3s2)cc1NS(=O)(=O)c1ccc(C#N)cc1 | 100 | 3.6 | 363 | 
COc1ncc(-c2ccc3ncnc(-c4ccncc4)c3c2)cc1NS(=O)(=O)c1ccc(F)cc1F | 2.1 | 0.095 | 0.2 | 
COc1ncc(-c2ccc3nc(N)nc(-c4ccncc4)c3c2)cc1NS(=O)(=O)c1ccc(F)cc1F | 4.1 | 0.07 | 0.29 | 
COc1ncc(-c2cc3c(-c4ccncc4)ncnc3s2)cn1 |  | 3490 |  | 
COc1ncc(-c2cc3c(-c4ccncc4)ncnc3s2)cc1NS(C)(=O)=O |  | 43.1 |  | 
COc1ncc(-c2cc3c(-c4ccncc4)ncnc3s2)cc1NS(=O)(=O)c1ccc(Cl)s1 | 52 | 1.3 | 67.9 | 
O=S(=O)(Nc1cc(-c2cc3c(-c4ccncc4)ncnc3s2)cnc1Cl)c1ccc(F)cc1 | 146 | 0.3 | 43.7 | 
COc1ncc(-c2cc3c(-c4ccncc4)ncnc3s2)cc1F |  | > 2500 |  | 
COc1ncc(-c2cnc3nccc(-c4ccncc4)c3c2)cc1NS(=O)(=O)c1ccc(F)cc1F | 1.9 | 34.7 | 66.7 | 
O=S(=O)(Nc1cc(-c2cc3c(-c4ccncc4)ncnc3s2)cnc1Cl)c1ccc(F)cc1F | 233 | 0.23 | 53.6 | IC50 (U-87 MG): 4.43 µM; Papp B→A at 1.5 h, 10 µM [3]: 6.9 ×10⁻⁶ cm/s; IC50 (NCI-H1975): 2200 nM; IC50 [4]: 3.6 nM; IC50 [5]: 3.1 nM; Papp A→B at 1.5 h, 10 µM [6]: 4.8 ×10⁻⁶ cm/s; IC50 [7]: 2940 nM; efflux ratio [8]: 1.4; IC50 (T47D): 1520 nM; Papp at 5 h [9]: 7 ×10⁻⁶ cm/s; IC50 [10]: 10.2 nM; IC50 (SK-OV-3): 5.2 µM; IC50 (A549): 8.44 µM
COc1ncc(-c2sc3ncnc(-c4ccncc4)c3c2C)cc1NS(=O)(=O)c1ccc(F)cc1F |  | 72.3 |  | 
O=S(=O)(Nc1cc(-c2cc3c(-c4ccncc4)ncnc3s2)cnc1Cl)c1ccc(Cl)s1 | 172 | 0.15 | 25.8 | 
COc1ccc(-c2cc3c(-c4ccncc4)ncnc3s2)cn1 |  | 1230 |  | 
COc1ncc(-c2ccc3nncc(-c4ccncc4)c3c2)cc1NS(=O)(=O)c1ccc(F)cc1F | 80 | 0.27 | 21.6 | 
COc1ncc(-c2cc3c(-c4ccncc4)ncnc3s2)cc1NS(=O)(=O)c1ccc(F)cc1F | 105 | 2.07 | 218 | IC50 (U-87 MG): 4.4 µM; Papp B→A at 1.5 h, 10 µM [3]: 4.5 ×10⁻⁶ cm/s; IC50 (NCI-H1975): 1070 nM; IC50 [4]: 22.5 nM; IC50 [5]: 13.3 nM; Papp A→B at 1.5 h, 10 µM [6]: 5.6 ×10⁻⁶ cm/s; IC50 [7]: 420 nM; IC50 [11]: 84.6 nM; efflux ratio [8]: 0.8; IC50 (T47D): 660 nM; Papp at 5 h [9]: 8 ×10⁻⁶ cm/s; IC50 [10]: 21.1 nM; IC50 (SK-OV-3): 3.74 µM; IC50 (A549): 3.18 µM
COc1ncc(-c2cc3c(-c4ccncc4)ccnc3cn2)cc1NS(=O)(=O)c1ccc(F)cc1F | 3 | 1.02 | 3.04 | 
COc1ncc(-c2cnc3nc(N)nc(-c4ccncc4)c3c2)cc1NS(=O)(=O)c1ccc(F)cc1F | 0.52 |  |  | 
COc1ncc(-c2cc3c(-c4ccncc4)ncnc3s2)cc1NS(=O)(=O)c1ccc(C(F)(F)F)cc1 |  | 17 |  | 

Source: ChEMBL document CHEMBL3576869 (ACS Med Chem Lett, 2015)
